{"data": "Measured values gathered from unrelated publications", "target": "Tyrosine-protein kinase SYK (SYK, Homo sapiens, UniProt P43405)", "note": "Lines come from different studies, so protocols differ."}
{"SMILES": "C=CC(=O)Nc1cc(Nc2nccc(Nc3cc(Cl)c(F)cc3C(C)(C)O)n2)c(OC)cc1N1CC[C@@H](N(C)C)C1", "test": "enzyme activity, inhibitor", "setting": "1 µM", "quantity": "inhibition", "result": "14%"}
{"SMILES": "Cc1ccc(NC(=O)c2ccc(C)c(C(F)(F)F)c2)cc1C#Cc1nn(C2CCC(O)CC2)c2ncnc(N)c12 (centres unmarked)", "test": "cell-free assay", "setting": "10 µM", "quantity": "remaining signal", "result": "95%"}
{"SMILES": "CN1CC(Oc2cnc(C#N)cc2-c2ccn3nc(NC(=O)C4CC4)cc3c2)C1", "test": "enzyme activity, inhibitor", "setting": "1 µM", "quantity": "inhibition", "result": "1%"}
{"SMILES": "CC(C)(O)[C@H]1CC[C@H](Nc2ccc3ncc(-c4cccc(C(F)(F)F)c4)n3n2)CC1", "test": "enzyme activity, inhibitor", "setting": "1 µM", "quantity": "remaining activity", "result": "72.3%"}
{"SMILES": "Nc1nc(NC2CCCCC2)sc1C(=O)c1ccccc1", "test": "enzyme activity, inhibitor", "setting": "10 µM", "quantity": "remaining activity", "result": "91%"}
{"SMILES": "CN(C)C1CCN(CC#Cc2nn(C3CCCC3)c3nc(NCc4ccccc4)ncc23)C1 (centres unmarked)", "test": "enzyme activity, inhibitor, FRET", "setting": "0.1 µM", "quantity": "inhibition", "result": "2%"}
{"SMILES": "Cc1ccc(Nc2nccc(N(C)c3ccc4c(C)n(C)nc4c3)n2)cc1S(N)(=O)=O", "test": "enzyme activity, inhibitor", "setting": "10 µM", "quantity": "inhibition", "result": "88%"}
{"SMILES": "COc1cc(Nc2cnc(C#N)c(O[C@H](C)CN(C)C)n2)ncc1-c1cnn(C)c1", "test": "enzyme activity, inhibitor, radiometric", "setting": "10 µM", "quantity": "remaining activity", "result": "63%"}
{"SMILES": "Cc1c(NC(=O)c2cc(C(N)=O)nc3cc(F)ccc23)c(C(F)(F)F)nn1Cc1ccc(C#N)cc1", "test": "cell-free assay, competition with immobilised ligand", "setting": "1 µM", "quantity": "remaining binding", "result": "95%"}
{"SMILES": "Cc1cc(NC(=O)c2cccc3cc(-c4cccc5[nH]nc(N)c45)ccc23)ccc1F", "test": "enzyme activity, inhibitor", "setting": "0.1 µM", "quantity": "activity vs control", "result": "109%"}
{"SMILES": "C[C@H](c1ccnc(Nc2nc3ccc(-c4cc(N(C)C)ncn4)cc3[nH]2)c1)N1CCN(C(=O)CC(F)(F)F)CC1", "test": "binding, competition with immobilised ligand", "setting": "0.1 µM", "quantity": "remaining binding", "result": "31%"}
{"SMILES": "CNC(=O)c1cc(Oc2ccc(NC(=O)Nc3ccc(Cl)c(C(F)(F)F)c3)cc2)ccn1", "test": "enzyme activity, inhibitor", "setting": "10 µM", "quantity": "inhibition", "result": "-6%"}
{"SMILES": "Cc1ccc(C(=O)NCc2ccsc2)cc1C#Cc1cn(C(C)C)c2ncnc(N)c12", "test": "enzyme activity, inhibitor", "setting": "1 µM", "quantity": "activity vs control", "result": "91%"}
{"SMILES": "CC(=O)N1CCC(c2ccc(C(=O)NC3=NCCN3)cc2C(F)(F)F)CC1", "test": "cell-free assay, competition with immobilised ligand", "setting": "1 µM", "quantity": "remaining binding", "result": "100%"}
{"SMILES": "c1nc2c(Nc3ccc4c(c3)OCCO4)nc(Nc3ccc4c(c3)OCCO4)nc2[nH]1", "test": "enzyme activity, inhibitor", "setting": "10 µM", "quantity": "activity vs control", "result": "2%"}
{"SMILES": "COc1cc(Cl)c(C(=O)N[C@@H](CN[C@H]2CC[C@@H](N)CC2)Cc2ccc(C#N)cc2)cc1-c1ccc(CN[C@H](C)c2ccc(C)cc2)o1", "test": "enzyme activity, inhibitor", "setting": "1 µM", "quantity": "remaining activity", "result": "97%"}
{"SMILES": "CS(=O)(=O)Nc1cccc(-c2csc(NC(=O)CSc3nc4nccnc4c(=O)n3CCc3ccccc3)n2)c1", "test": "enzyme activity, inhibitor", "setting": "10 µM", "quantity": "inhibition", "result": "-1%"}
{"SMILES": "COc1cc2ncnc(Nc3ccc(Oc4ccccc4)c(C)c3C)c2cc1OC", "test": "enzyme activity, inhibitor", "setting": "1 µM", "quantity": "inhibition", "result": "4%"}
{"SMILES": "CCCOc1ccc([C@H]2[C@H](C(=O)O)[C@@H](c3ccc4c(c3)OCO4)CN2CC(=O)Nc2c(CC)cccc2CC)cc1", "test": "cell-free assay, competition with immobilised ligand", "setting": "1 µM", "quantity": "remaining binding", "result": "100%"}
{"SMILES": "Nc1nc(Nc2ccccc2)sc1C(=O)c1c(F)cccc1F", "test": "enzyme activity, inhibitor", "setting": "10 µM", "quantity": "remaining activity", "result": "37%"}
{"SMILES": "CS(=O)(=O)NCC[C@H](NC(=O)c1cncc2c1cnn2-c1ccc(F)cc1)c1ccnc(S(C)(=O)=O)c1", "test": "cell-free assay, competition with immobilised ligand", "setting": "1 µM", "quantity": "remaining binding", "result": "100%"}
{"SMILES": "FC(F)(F)Oc1cccc(-c2cnc3ccc(-c4ccncc4)nn23)c1", "test": "enzyme activity, inhibitor, radiometric", "setting": "5 µM", "quantity": "activity vs control", "result": "72%"}
{"SMILES": "O=C(Nc1cnn(-c2csc(C(=O)NC3COC3)c2)c1)Nc1c(F)cccc1Cl", "test": "enzyme activity, inhibitor", "setting": "5 µM", "quantity": "remaining activity", "result": "90.3%"}
{"SMILES": "O=C(N1CCS(=O)(=O)CC1)N1C[C@H](c2ccc(OC(F)(F)F)cc2)C[C@H](c2nc(C3CC3)no2)C1", "test": "cell-free assay, competition with immobilised ligand", "setting": "1 µM", "quantity": "remaining binding", "result": "100%"}
{"SMILES": "O=C(Nc1cnn(-c2csc(C(=O)NC3COC3)c2)c1)Nc1ccccc1Cl", "test": "enzyme activity, inhibitor", "setting": "5 µM", "quantity": "remaining activity", "result": "101%"}
{"SMILES": "FC(F)c1nc2ccccc2n1-c1nc(N2CCOCC2)nc(N2CCOCC2)n1", "test": "enzyme activity, inhibitor", "setting": "10 µM", "quantity": "remaining activity", "result": "85%"}
{"SMILES": "Oc1cccc(-c2nc(N3CCOCC3)c3oc4ncccc4c3n2)c1", "test": "cell-free assay", "setting": "0.5 µM", "quantity": "remaining signal", "result": "94.2%"}
{"SMILES": "Cn1cc(Cl)c2c(Oc3c(F)cc(Nc4cc(Cl)nc(N)n4)cc3F)ccnc21", "test": "cell-free assay, competition with immobilised ligand", "setting": "0.1 µM", "quantity": "remaining binding", "result": "100%"}
{"SMILES": "COc1cc2c(Nc3ccc(Br)cc3F)ncnc2cc1OCC1CCN(C)CC1", "test": "cell-free assay", "setting": "0.5 µM", "quantity": "remaining signal", "result": "101%"}
{"SMILES": "Cn1nc(C(=O)NCc2ccc(C(=O)O)cc2)cc1-c1ccc2[nH]ccc2c1", "test": "cell-free assay, competition with immobilised ligand", "setting": "0.1 µM", "quantity": "remaining binding", "result": "81%"}
{"SMILES": "N#CCCc1ccc2c(c1)-c1[nH]c3ccc([N+](=O)[O-])cc3c1CC(=O)N2", "test": "cell-free assay", "setting": "0.5 µM", "quantity": "remaining signal", "result": "58%"}
{"SMILES": "CC(C)(C)c1nc(-c2cccc(NS(=O)(=O)c3c(F)cccc3F)c2F)c(-c2ccnc(N)n2)s1", "test": "enzyme activity, inhibitor, radiometric", "setting": "1 µM", "quantity": "remaining activity", "result": "111%"}
